{"source": "paper PMC11814085", "about": "(Scientific Reports, 2025)", "key": {"[1]": {"system": "TNBC cell lines and LSECs", "assay": "GR analysis, comparison across cell lines/type", "format": "cell-based"}, "[2]": {"system": "TNBC cancer cell lines and LSEC", "assay": "Cellular partitioning and in vitro therapeutic index across cell lines/type", "format": "in vitro ADME", "details": "range over cancer cell lines"}, "MDA-MB-468 cells": {"system": "MDA-MB-468 cells", "assay": "CTG assay in presence and absence of P-gp inhibitor", "format": "cell-based", "method_in_brief": "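MDA-MB-468 cells were seeded at their pre-optimized density and allowed to adhere for 24 h. They were then exposed continuously to 0–200nM test compound for 3 days, in parallel with and without 0.6 µM zosuquidar (P-gp inhibitor). Read-out was CellTiter-Glo 2.0 cellular ATP.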"}, "MDA-MB-468": {"system": "MDA-MB-468", "assay": "Live cell imaging of growth, fluorescent nuclear marker", "format": "cell-based", "details": "MDA-MB-468, highest doses", "method_in_brief": "(§1)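 Cells were transfected with a red fluorescent nuclear marker. Growth in the presence of test compound was followed longitudinally by live-cell imaging of nuclei, as a check independent of the CellTiter-Glo endpoint.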"}, "HCC1937": {"system": "HCC1937", "assay": "Live cell imaging of growth, fluorescent nuclear marker", "format": "cell-based", "method_in_brief": "as §1"}, "tubulin": {"system": "tubulin", "details": "cell free system; cited from earlier work"}, "P-gp": {"system": "P-gp", "details": "read-out: P-gp inhibition Ki; cited from earlier work"}}, "note": "Square brackets hold non-standard residues; d marks the D form. Peptide text beside a SMILES is read from it. * marks the point of attachment. Dolaproine = CO[C@@H]([C@@H]1CCCN1)[C@@H](C)C(=O)O; Dil = CC[C@H](C)[C@H](NC)[C@@H](CC(=O)O)OC; Doe = c1ccc(C[C@H](N*)c2nccs2)cc1; X1 = C[C@@H](N*)[C@@H](O)c1ccccc1; NMeV = CN[C@H](C(=O)O)C(C)C", "data": [{"smiles": "CC[C@H](C)[C@@H]([C@@H](CC(=O)N1CCC[C@H]1[C@H](OC)[C@@H](C)C(=O)N[C@@H](Cc1ccccc1)c1nccs1)OC)N(C)C(=O)[C@@H](NC(=O)[C@@H](NC)C(C)C)C(C)C", "note": "[MMAD, Monomethyl auristatin D] (H-[NMeV]V[Dil][Dolaproine]-Doe)", "values": [{"measurement": "GR50, fold lower than MMAE", "setting": "[1]; media GR50, across cell lines/type", "value": "6-31 x"}, {"measurement": "in vitro therapeutic index (TI), ratio of intracellular GR50 in LSEC to that in the cancer cell lines", "setting": "[2]", "value": "12–244 x"}]}, {"smiles": "CC[C@H](C)[C@@H]([C@@H](CC(=O)N1CCC[C@H]1[C@H](OC)[C@@H](C)C(=O)N[C@H](C)[C@@H](O)c1ccccc1)OC)N(C)C(=O)[C@@H](NC(=O)[C@@H](NC)C(C)C)C(C)C", "note": "[MMAE, Monomethyl auristatin E] (H-[NMeV]V[Dil][Dolaproine]-X1)", "values": [{"measurement": "dose response in presence and absence of P-gp efflux pump inhibitor", "setting": "MDA-MB-468 cells; MDA-MB-468, with and without 0.6 µM Zosuquidar", "value": "nearly identical dose response"}, {"measurement": "cell growth in live cell imaging", "setting": "MDA-MB-468", "value": "completely inhibited"}, {"measurement": "GR50 in LSECs, fold higher than in cancer cell lines", "setting": "[1]; media GR50, LSECs versus cancer cell lines", "value": "3-21 x"}, {"measurement": "cell growth in live cell imaging", "setting": "HCC1937", "value": "only marginal inhibition"}, {"measurement": "in vitro therapeutic index (TI), ratio of intracellular GR50 in LSEC to that in the cancer cell lines", "setting": "[2]", "value": "3-60 x"}]}, {"smiles": "CC[C@H](C)[C@@H]([C@@H](CC(=O)N1CCC[C@H]1[C@H](OC)[C@@H](C)C(=O)N[C@@H](Cc1ccccc1)C(=O)O)OC)N(C)C(=O)[C@@H](NC(=O)[C@@H](NC)C(C)C)C(C)C", "note": "[MMAF, monomethyl auristatin F] (H-[NMeV]V[Dil][Dolaproine]F-OH)", "values": [{"measurement": "tubulin binding affinity, fold better than MMAE", "setting": "tubulin", "value": "~ 5 x"}]}, {"smiles": "O[C@@H](COc1cccc2ncccc12)CN1CCN([C@@H]2c3ccccc3[C@@H]3[C@H](c4ccccc42)C3(F)F)CC1", "note": "[Zosuquidar]", "values": [{"measurement": "effect of P-gp inhibitor by itself on cell growth", "setting": "MDA-MB-468 cells; auristatin free MDA-MB-468 cells, 0.6 µM", "value": "did not have undesired effect on cell growth"}, {"measurement": "Ki", "setting": "P-gp", "value": 60, "unit": "nM"}]}]}
